According to ChEMBL document CHEMBL1157968, “Chemical and cytotoxic constituents from the leaves of Cinnamomum kotoense” (2006):

Experiments:
Assay type in all cases: functional
HeLa [1] = assay: Cell cycle arrest in human HeLa cells pretreated with 10 uM Dexamethasone for 1 hr assessed as G2/M phase accumulation at 100 uM after 24 hrs by FACS
Summary of the method: (§1)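 HeLa cells pretreated for 1 h with the listed agent (10 mM GSH ethyl ester, 10 µM dexamethasone, 10 µM pifithrin, 100 µM Boc-Asp(OMe)-fmk or 5 µM cyclosporin A), then given 100 µM compound for 24 h. Cells fixed in PBS-MeOH, stained with PI/RNase and analysed by flow cytometry for DNA content. At least three experiments, one representative shown.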

HeLa [2] = assay: Cell cycle arrest in human HeLa cells assessed as S phase accumulation at 25 uM after 24 hrs by FACS
Summary of the method: (§2)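 HeLa cells seeded 5 × 10^5 per dish 48 h ahead in DMEM with 10% FCS, then exposed to compound for 24 h (DMSO 0.1% final). Adherent and floating cells pooled, fixed in PBS-MeOH (1:2) at 4 °C for at least 18 h, and stained with PI (50 µg/mL) plus RNase A for 30 min at room temperature. Flow cytometry at 488 nm excitation, doublets gated out; phase percentages taken from DNA histograms.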

HeLa [3] = assay: Cell cycle arrest in human HeLa cells assessed as G2/M phase accumulation at 50 uM after 24 hrs by FACS; summary of the method: as §2
HeLa [4] = assay: Cell cycle arrest in human HeLa cells assessed as G1 phase accumulation at 100 uM after 24 hrs by FACS; summary of the method: as §2
HeLa [5] = assay: Induction of apoptosis in human HeLa cells assessed as increase in intracellular hydrogen peroxide level at 100 uM after 1 hr by FACS relative to untreated control
Summary of the method: (§3)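 HeLa cells at 80% confluence were refed and exposed to 100 µM for 1, 3 or 24 h. They were loaded with 10 µM DCFH-DA for 30 min in the dark, trypsinized and resuspended in PBS. DCF fluorescence was measured by flow cytometry and expressed as fold versus untreated cells. At least three experiments.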

HeLa [6] = assay: Induction of apoptosis in human HeLa cells assessed as increase in intracellular peroxide level at 100 uM after 1 hr by FACS relative to untreated control; summary of the method: as §3
HeLa [7] = assay: Induction of apoptosis in human HeLa cells assessed as increase in intracellular peroxide level at 100 uM after 3 hrs by FACS relative to untreated control; summary of the method: as §3
HeLa [8] = assay: Induction of apoptosis in human HeLa cells assessed as increase in intracellular nitric oxide level at 100 uM after 1 hr by FACS relative to untreated control
Summary of the method: (§4)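 HeLa cells at 80% confluence were exposed to 100 µM for 1, 3 or 24 h and then stained with 1 µM DAF-2 for 10 min in the dark. After trypsinization, DAF-2 fluorescence was measured by flow cytometry and taken as fold versus untreated cells. At least three experiments.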

HeLa [9] = assay: Induction of apoptosis in human HeLa cells assessed as increase in intracellular nitric oxide level at 100 uM after 24 hrs by FACS relative to untreated control; summary of the method: as §4
HeLa [10] = assay: Induction of apoptosis in human HeLa cells assessed as increase in intracellular glutathione-depleted cell population at 50 uM after 24 hrs by FACS
Summary of the method: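 HeLa cells at 80% confluence got fresh medium and were exposed for 24 h. Adherent and floating cells were pooled, adjusted to (1-2) × 10^6/mL and stained with 25 µM CMF-DA for 30 min at 37 °C. After washing, flow cytometry scored the percentage of GSH-negative cells. At least three experiments.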

HeLa [11] = assay: Induction of apoptosis in human HeLa cells assessed as number of cells with decreased mitochondrial membrane potential at 100 uM after 1 hr by measuring rhodamine 123 fluorescence intensity; set-up: scale not given: the % may be the effect or the level left
Summary of the method: (§5)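 Cells in DMEM/10% FCS, medium renewed at 80% confluence, then 100 µM agent (0.1% DMSO final) for 1–24 h. Stained with 5 µM rhodamine 123 for 30 min in the dark, washed, trypsinized and resuspended in PBS; flow cytometry, percentage of cells with weak rhodamine 123 staining (reduced ΔΨm); at least three experiments, representative shown.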

HeLa [12] = assay: Induction of apoptosis in human HeLa cells assessed as number of cells with decreased mitochondrial membrane potential at 100 uM after 3 hrs by measuring rhodamine 123 fluorescence intensity; set-up: scale not given: the % may be the effect or the level left; summary of the method: as §5
HeLa [13] = assay: Induction of apoptosis in human HeLa cells assessed as increase caspase 3/7 activities at 100 uM after 3 hrs by FACS relative to control
Summary of the method: (§6)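 After 3–24 h exposure at 100 µM, HeLa cells were trypsinized. 1 × 10^6 cells in DMEM were mixed 1:1 with Z-DEVD-R110 substrate reagent and incubated 1 h at 37 °C, then washed. Released R110 read per cell by flow cytometry (ex 488/em 520 nm) and expressed as fold over untreated cells. At least three runs.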

HeLa [14] = assay: Induction of apoptosis in human HeLa cells assessed as increase caspase 3/7 activities at 100 uM after 6 hrs by FACS relative to control; summary of the method: as §6
HeLa [15] = assay: Induction of apoptosis in human HeLa cells assessed as increase caspase 3/7 activities at 100 uM after 12 hrs by FACS relative to control; summary of the method: as §6
HeLa [16] = assay: Induction of apoptosis in human HeLa cells pretreated with 10 mM glutathione ethyl ester for 1 hr at 100 uM after 24 hrs by TUNEL assay
Summary of the method: (§7)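 HeLa in DMEM/10% FCS, untreated or pretreated 1 h with listed inhibitor, then 100 µM agent (0.1% DMSO final) for 24 h. Pooled cells fixed in 1% paraformaldehyde (30 min, 4 °C), 70% EtOH (30 min, −20 °C); strand breaks labelled with TdT/fluorescein-BrdUTP (1 h, 37 °C), PI/RNase counterstain; flow cytometry, % apoptotic cells; ≥3 experiments.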

HeLa [17] = assay: Induction of apoptosis in human HeLa cells pretreated with 100 uM Boc-Asp(OMe)-fmk for 1 hr at 100 uM after 24 hrs by TUNEL assay; summary of the method: as §7
HeLa [18] = assay: Induction of apoptosis in human HeLa cells pretreated with 10 uM pifithrin-alpha for 1 hr at 100 uM after 24 hrs by TUNEL assay; summary of the method: as §7
HeLa [19] = assay: Cell cycle arrest in human HeLa cells pretreated with 10 mM glutathione ethyl ester for 1 hr assessed as G2/M phase accumulation at 100 uM after 24 hrs by FACS; summary of the method: as §1
HeLa [20] = assay: Cell cycle arrest in human HeLa cells pretreated with 100 uM Boc-Asp(OMe)-fmk for 1 hr assessed as G1 phase accumulation at 100 uM after 24 hrs by FACS; summary of the method: as §1
HeLa [21] = assay: Cell cycle arrest in human HeLa cells pretreated with 100 uM Boc-Asp(OMe)-fmk for 1 hr assessed as subG1 phase accumulation at 100 uM after 24 hrs by FACS; summary of the method: as §1
HeLa [22] = assay: Cell cycle arrest in human HeLa cells pretreated with 5 uM cyclosporin A for 1 hr assessed as S phase accumulation at 100 uM after 24 hrs by FACS; summary of the method: as §1
HeLa [23] = assay: Cell cycle arrest in human HeLa cells pretreated with 5 uM cyclosporin A for 1 hr assessed as subG1 phase accumulation at 100 uM after 24 hrs by FACS; summary of the method: as §1
HeLa [24] = assay: Cell cycle arrest in human HeLa cells pretreated with 10 uM Dexamethasone for 1 hr assessed as G1 phase accumulation at 100 uM after 24 hrs by FACS; summary of the method: as §1

CCCCCCCCCCCCC/C=C(/C(=O)OC)[C@@H](O)C(C)=O [SECOKOTOMOLIDE A]
Activity (HeLa [1]): 12.3% | Activity (HeLa [2]): 18.1% | Activity (HeLa [3]): 29% | Activity (HeLa [4]): 65.2% | fold change (FC) (HeLa [5]): 3.4 | fold change (FC) (HeLa [6]): 3.4 | fold change (FC) (HeLa [7]): 2.9 | fold change (FC) (HeLa [8]): 2.1 | fold change (FC) (HeLa [9]): 2.1 | Activity (HeLa [10]): 92% | Activity (HeLa [11]): 1.4% | Activity (HeLa [12]): 2.2% | fold change (FC) (HeLa [13]): 3.5 | fold change (FC) (HeLa [14]): 5.9 | fold change (FC) (HeLa [15]): 4.6 | Activity (HeLa [16]): 5.43% | Activity (HeLa [17]): 39% | Activity (HeLa [18]): 57.3% | Activity (HeLa [19]): 11.6% | Activity (HeLa [20]): 60.6% | Activity (HeLa [21]): 74.8% | Activity (HeLa [22]): 14.4% | Activity (HeLa [23]): 61.2% | Activity (HeLa [24]): 53.9%
